Measurements taken from ChEMBL document CHEMBL4715736, “Identification of anticancer agents based on the thieno[2,3-b]pyridine and 1H-pyrazole molecular scaffolds” (2016).

Tests used:
Type in all cases: functional
IGROV-1 [1] = assay: Growth inhibition of human IGROV-1 cells incubated for 48 hrs by sulforhodamine B assay
Summary of the method: (§1)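 NCI60 panel at the NCI Developmental Therapeutics Program. Only compounds active in the 10 µM screen went to dose-response testing. GI50, the concentration giving 50% of maximal inhibition of proliferation, and TGI, the concentration giving total growth inhibition, were derived from the dose-response curves.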

SN12C = assay: Growth inhibition of human SN12C cells assessed as cell growth at 100 uM incubated for 48 hrs by sulforhodamine B assay relative to control; conditions: read-out: Activity
Malme-3M = assay: Growth inhibition of human Malme-3M cells assessed as cell growth at 0.1 uM incubated for 48 hrs by sulforhodamine B assay relative to control; conditions: read-out: Activity
CAKI-1 = assay: Growth inhibition of human CAKI-1 cells assessed as cell growth at 0.01 uM incubated for 48 hrs by sulforhodamine B assay relative to control; conditions: read-out: Activity
Summary of the method: (§2)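 NCI Developmental Therapeutics Program NCI60 panel. Compounds that were active in the 10 µM one-dose screen went on to dose–response testing. Growth at each concentration is expressed relative to untreated control (100%). GI50 (concentration giving 50% of maximal inhibition of proliferation) and TGI (concentration giving total growth inhibition) were derived from the curves.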

TK-10 = assay: Growth inhibition of human TK-10 cells assessed as cell growth at 0.01 uM incubated for 48 hrs by sulforhodamine B assay relative to control; conditions: read-out: Activity
SK-MEL-28 = assay: Growth inhibition of human SK-MEL-28 cells assessed as cell growth at 1 uM incubated for 48 hrs by sulforhodamine B assay relative to control; conditions: read-out: Activity
OVCAR-5 [2] = assay: Growth inhibition of human OVCAR-5 cells assessed as cell growth at 1 uM incubated for 48 hrs by sulforhodamine B assay relative to control; conditions: read-out: Activity
HCT-116 [3] = assay: Growth inhibition of human HCT-116 cells assessed as cell growth at 0.01 uM incubated for 48 hrs by sulforhodamine B assay relative to control; conditions: read-out: Activity
SF-268 [4] = assay: Growth inhibition of human SF-268 cells incubated for 48 hrs by sulforhodamine B assay
Summary of the method: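 NCI DTP 60-line human tumour panel. Dose-response curves were run only for ligands active in the initial 10 µM screen. GI50 (concentration giving 50% of maximal inhibition of proliferation) and TGI (concentration giving total growth inhibition) were derived from these curves.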

SK-MEL-5 [5] = assay: Growth inhibition of human SK-MEL-5 cells assessed as cell growth at 1 uM incubated for 48 hrs by sulforhodamine B assay relative to control; conditions: read-out: Activity
HOP-92 = assay: Growth inhibition of human HOP-92 cells assessed as cell growth at 0.1 uM incubated for 48 hrs by sulforhodamine B assay relative to control; conditions: read-out: Activity
T47D = assay: Growth inhibition of human T47D cells assessed as cell growth at 100 uM incubated for 48 hrs by sulforhodamine B assay relative to control; conditions: read-out: Activity
LOX IMVI = assay: Growth inhibition of human LOX IMVI cells incubated for 48 hrs by sulforhodamine B assay; summary of the method: as §1
SK-OV-3 = assay: Growth inhibition of human SK-OV-3 cells assessed as cell growth at 100 uM incubated for 48 hrs by sulforhodamine B assay relative to control; conditions: read-out: Activity
SF-268 [6] = assay: Growth inhibition of human SF-268 cells assessed as cell growth at 0.1 uM incubated for 48 hrs by sulforhodamine B assay relative to control; conditions: read-out: Activity
786-0 = assay: Growth inhibition of human 786-0 cells assessed as cell growth at 0.1 uM incubated for 48 hrs by sulforhodamine B assay relative to control; conditions: read-out: Activity; summary of the method: as §2
HCC 2998 = assay: Growth inhibition of human HCC 2998 cells assessed as cell growth at 1 uM incubated for 48 hrs by sulforhodamine B assay relative to control; conditions: read-out: Activity; summary of the method: as §2
OVCAR-5 [7] = assay: Growth inhibition of human OVCAR-5 cells assessed as cell growth at 100 uM incubated for 48 hrs by sulforhodamine B assay relative to control; conditions: read-out: Activity
SK-MEL-5 [8] = assay: Growth inhibition of human SK-MEL-5 cells assessed as cell growth at 0.1 uM incubated for 48 hrs by sulforhodamine B assay relative to control; conditions: read-out: Activity
ACHN = assay: Growth inhibition of human ACHN cells assessed as cell growth at 1 uM incubated for 48 hrs by sulforhodamine B assay relative to control; conditions: read-out: Activity
HCT-116 [9] = assay: Growth inhibition of human HCT-116 cells assessed as cell growth at 100 uM incubated for 48 hrs by sulforhodamine B assay relative to control; conditions: read-out: Activity
MDA-MB-435 = assay: Growth inhibition of human MDA-MB-435 cells assessed as cell growth at 0.01 uM incubated for 48 hrs by sulforhodamine B assay relative to control; conditions: read-out: Activity
IGROV-1 [10] = assay: Growth inhibition of human IGROV-1 cells assessed as cell growth at 100 uM incubated for 48 hrs by sulforhodamine B assay relative to control; conditions: read-out: Activity
HCT-116 [11] = assay: Growth inhibition of human HCT-116 cells assessed as cell growth at 0.1 uM incubated for 48 hrs by sulforhodamine B assay relative to control; conditions: read-out: Activity
Hs-578T = assay: Growth inhibition of human Hs-578T cells assessed as cell growth at 0.01 uM incubated for 48 hrs by sulforhodamine B assay relative to control; conditions: read-out: Activity
SK-MEL-5 [12] = assay: Growth inhibition of human SK-MEL-5 cells assessed as cell growth at 100 uM incubated for 48 hrs by sulforhodamine B assay relative to control; conditions: read-out: Activity
HOP-62 [13] = assay: Growth inhibition of human HOP-62 cells assessed as cell growth at 0.01 uM incubated for 48 hrs by sulforhodamine B assay relative to control; conditions: read-out: Activity
OVCAR-4 = assay: Growth inhibition of human OVCAR-4 cells assessed as cell growth at 100 uM incubated for 48 hrs by sulforhodamine B assay relative to control; conditions: read-out: Activity
RXF 393 = assay: Growth inhibition of human RXF 393 cells assessed as cell growth at 100 uM incubated for 48 hrs by sulforhodamine B assay relative to control; conditions: read-out: Activity
HCT-15 = assay: Growth inhibition of human HCT-15 cells assessed as cell growth at 100 uM incubated for 48 hrs by sulforhodamine B assay relative to control; conditions: read-out: Activity
PC-3 = assay: Growth inhibition of human PC-3 cells assessed as cell growth at 100 uM incubated for 48 hrs by sulforhodamine B assay relative to control; conditions: read-out: Activity
HOP-62 [14] = assay: Growth inhibition of human HOP-62 cells assessed as cell growth at 1 uM incubated for 48 hrs by sulforhodamine B assay relative to control; conditions: read-out: Activity
OVCAR-3 = assay: Growth inhibition of human OVCAR-3 cells assessed as cell growth at 0.01 uM incubated for 48 hrs by sulforhodamine B assay relative to control; conditions: read-out: Activity
SK-MEL-2 [15] = assay: Growth inhibition of human SK-MEL-2 cells assessed as cell growth at 1 uM incubated for 48 hrs by sulforhodamine B assay relative to control; conditions: read-out: Activity
SK-MEL-2 [16] = assay: Growth inhibition of human SK-MEL-2 cells assessed as cell growth at 100 uM incubated for 48 hrs by sulforhodamine B assay relative to control; conditions: read-out: Activity

SMILES: Nc1c(C(=O)Nc2ccccc2)sc2nc3c(cc12)CN(Cc1ccccc1)CC3
- GI50 (IGROV-1 [1]): 37.8 µM
- LC50 (IGROV-1 [1]): > 100 µM
- TGI (IGROV-1 [1]): > 100 µM
- growth at 100 µM (SN12C): 47%
- growth at 0.1 µM (Malme-3M): 88%
- growth at 0.01 µM (CAKI-1): 93%
- growth at 0.01 µM (TK-10): 93%
- growth at 1 µM (SK-MEL-28): 94%
- growth at 1 µM (OVCAR-5 [2]): 93%
- growth at 0.01 µM (HCT-116 [3]): 100%
- GI50 (SF-268 [4]): 5.62 µM
- LC50 (concentration killing 50% of cells) (SF-268 [4]): > 100 µM
- TGI (SF-268 [4]): > 100 µM
- growth at 1 µM (SK-MEL-5 [5]): 95%
- growth at 0.1 µM (HOP-92): 86%
- growth at 100 µM (T47D): 19%
- GI50 (LOX IMVI): 10.5 µM
- LC50 (LOX IMVI): > 100 µM
- TGI (LOX IMVI): > 100 µM
- growth at 100 µM (SK-OV-3): 5%
- growth at 0.1 µM (SF-268 [6]): 99%
- growth at 0.1 µM (786-0): 90%
- growth at 1 µM (HCC 2998): 105%
- growth at 100 µM (OVCAR-5 [7]): 66%
- growth at 0.1 µM (SK-MEL-5 [8]): 100%
- growth at 1 µM (ACHN): 87%
- growth at 100 µM (HCT-116 [9]): 17%
- growth at 0.01 µM (MDA-MB-435): 93%
- growth at 100 µM (IGROV-1 [10]): 32%
- growth at 0.1 µM (HCT-116 [11]): 92%
- growth at 0.01 µM (Hs-578T): 88%
- growth at 100 µM (SK-MEL-5 [12]): 16%
- growth at 0.01 µM (HOP-62 [13]): 89%
- growth at 100 µM (OVCAR-4): -19%
- growth at 100 µM (RXF 393): -5%
- growth at 100 µM (HCT-15): 25%
- growth at 100 µM (PC-3): 23%
- growth at 1 µM (HOP-62 [14]): 88%
- growth at 0.01 µM (OVCAR-3): 98%
- growth at 1 µM (SK-MEL-2 [15]): 101%
- growth at 100 µM (SK-MEL-2 [16]): 4%

SMILES: CN1CCc2nc3sc(C(N)=O)c(N)c3c(-c3cccs3)c2C1
- GI50 (IGROV-1 [1]): 5.16 µM
- LC50 (IGROV-1 [1]): > 100 µM
- TGI (IGROV-1 [1]): > 100 µM
- growth at 100 µM (SN12C): 6%
- growth at 0.1 µM (Malme-3M): 111%
- growth at 0.01 µM (CAKI-1): 95%
- growth at 0.01 µM (TK-10): 101%
- growth at 1 µM (SK-MEL-28): 95%
- growth at 0.01 µM (HCT-116 [3]): 100%
- GI50 (SF-268 [4]): 3.85 µM
- LC50 (concentration killing 50% of cells) (SF-268 [4]): > 100 µM
- TGI (SF-268 [4]): > 100 µM
- growth at 1 µM (SK-MEL-5 [5]): 64%
- growth at 0.1 µM (HOP-92): 116%
- growth at 100 µM (T47D): 2%
- GI50 (LOX IMVI): 1.27 µM
- LC50 (LOX IMVI): > 100 µM
- TGI (LOX IMVI): > 100 µM
- growth at 100 µM (SK-OV-3): 17%
- growth at 0.1 µM (SF-268 [6]): 110%
- growth at 0.1 µM (786-0): 99%
- growth at 1 µM (HCC 2998): 94%
- growth at 0.1 µM (SK-MEL-5 [8]): 91%
- growth at 100 µM (HCT-116 [9]): 3%
- growth at 0.01 µM (MDA-MB-435): 95%
- growth at 100 µM (IGROV-1 [10]): 9%
- growth at 0.1 µM (HCT-116 [11]): 102%
- growth at 0.01 µM (Hs-578T): 95%
- growth at 100 µM (SK-MEL-5 [12]): -42%
- growth at 0.01 µM (HOP-62 [13]): 101%
- growth at 100 µM (OVCAR-4): 6%
- growth at 100 µM (RXF 393): -46%
- growth at 100 µM (HCT-15): 6%
- growth at 100 µM (PC-3): 6%
- growth at 1 µM (HOP-62 [14]): 102%
- growth at 0.01 µM (OVCAR-3): 110%
- growth at 1 µM (SK-MEL-2 [15]): 108%
- growth at 100 µM (SK-MEL-2 [16]): -45%
